Test results published in ChEMBL document CHEMBL1135826, “Antimicrobial peptides: synthesis and antibacterial activity of linear and cyclic drosocin and apidaecin 1b analogues” (2002).
≈ marks a conversion by molar mass, not a printed value. Where a SMILES comes first, the peptide text is derived from it. The star is where a group is joined. X2 = CC(=O)N[C@@H]1[C@@H](O)[C@H](O)[C@@H](CO)O[C@@H]1*

Experiments:
Acinetobacter baumannii = experiment: Minimum inhibitory concentration (lowest peptide concentration) required to prevent visible bacterial growth after 18 hr of incubation at 37 C in Mueller-Hinton broth against Acinetobacter baumannii 118A; assay type: functional
In short: (§1)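 Broth microdilution susceptibility test per NCCLS guidelines, in Mueller–Hinton broth with about 1.5–2.0 × 10^5 CFU/mL inoculum. Plates were incubated 18 h at 37 °C. MIC was taken as the lowest peptide concentration with no visible growth. Strains were ATCC strains or clinical isolates; E. coli O18:K1:H7 Bort is an encapsulated isolate from neonatal spinal fluid, and the S. aureus isolate is MRSA.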

Escherichia coli [1] = experiment: Minimum inhibitory concentration (lowest peptide concentration) required to prevent visible bacterial growth after 18 hr of incubation at 37 C in Mueller-Hinton broth against Escherichia coli D21; assay type: functional; in short: as §1
Escherichia coli [2] = experiment: Minimum inhibitory concentration (lowest peptide concentration) required to prevent visible bacterial growth after 18 hr of incubation at 37 C in Mueller-Hinton broth against Escherichia coli D22; assay type: functional; in short: as §1
Escherichia coli [3] = experiment: Minimum inhibitory concentration (lowest peptide concentration) required to prevent visible bacterial growth after 18 hr of incubation at 37 C in Mueller-Hinton broth against Escherichia coli O18:K1:H7; assay type: functional; in short: as §1
Klebsiella pneumoniae [4] = experiment: Minimum inhibitory concentration (lowest peptide concentration) required to prevent visible bacterial growth after 18 hr of incubation at 37 C in Mueller-Hinton broth against Klebsiella pneumoniae 22; assay type: functional; in short: as §1
Klebsiella pneumoniae [5] = experiment: Minimum inhibitory concentration (lowest peptide concentration) required to prevent visible bacterial growth after 18 hr of incubation at 37 C in Mueller-Hinton broth against Klebsiella pneumoniae 79; assay type: functional; in short: as §1
Salmonella enteritidis [6] = experiment: Minimum inhibitory concentration (lowest peptide concentration) required to prevent visible bacterial growth after 18 h of incubation at 37 C in Mueller-Hinton broth against […]; assay type: functional, Salmonella enterica subsp. enterica serovar Enteritidis; details: Salmonella enterica; in short: as §1
[7] = tested on: Staphylococcus epidermidis; experiment: Minimum inhibitory concentration (lowest peptide concentration) required to prevent visible bacterial growth after 18 hr of incubation at 37 C in Mueller-Hinton broth against Staphylococcus epidermidis 4; assay type: functional; in short: as §1
Staphylococcus aureus = experiment: Minimum inhibitory concentration (lowest peptide concentration) required to prevent visible bacterial growth after 18 hr of incubation at 37 C in Mueller-Hinton broth against Staphylococcus aureus G; assay type: functional; in short: as §1
Salmonella typhimurium = experiment: Minimum inhibitory concentration (lowest peptide concentration) required to prevent visible bacterial growth after 18 hr of incubation at 37 C in Mueller-Hinton broth against Salmonella Typhimurium ATCC 14028; assay type: functional, Salmonella enterica subsp. enterica serovar Typhimurium; details: Salmonella enterica; in short: as §1
Pseudomonas aeruginosa = experiment: Minimum inhibitory concentration (lowest peptide concentration) required to prevent visible bacterial growth after 18 hr of incubation at 37 C in Mueller-Hinton broth against Pseudomonas aeruginosa ATCC 27853; assay type: functional; details: ATCC 27853, 18 h; in short: as §1
Escherichia coli [8] = experiment: Minimum inhibitory concentration (lowest peptide concentration) required to prevent visible bacterial growth after 18 hr of incubation at 37 C in Mueller-Hinton broth against Escherichia coli ATCC 25922; assay type: functional; details: ATCC 25922, 18 h; in short: as §1
Escherichia coli [9] = experiment: Minimum inhibitory concentration (lowest peptide concentration) required to prevent visible bacterial growth after 18 hr of incubation at 37 C in Mueller-Hinton broth against Escherichia coli ML-35; assay type: functional; in short: as §1
Salmonella enteritidis [10] = experiment: Minimum inhibitory concentration (lowest peptide concentration) required to prevent visible bacterial growth after 18 hr of incubation at 37 C in Mueller-Hinton broth against Salmonella enteritidis D5; details: Salmonella enterica

MIC (Acinetobacter baumannii) [µM] | MIC (Escherichia coli [1]) [µM] | MIC (Escherichia coli [2]) [µM] | MIC (Escherichia coli [3]) [µM] | MIC (Klebsiella pneumoniae [4]) [µM] | MIC (Klebsiella pneumoniae [5]) [µM] | MIC (Salmonella enteritidis [6]) [µM] | MIC [7] [µM] | MIC (Staphylococcus aureus) [µM] | MIC (Salmonella typhimurium) [µM] | MIC (Pseudomonas aeruginosa) [µM] | MIC (Escherichia coli [8]) [µM] | MIC (Escherichia coli [9]) [µM] | MIC (Salmonella enteritidis [10]) [µM] | Compound
> 128 | > 128 | > 64 | 16 | > 128 | > 128 | 16 | > 64 | > 64 | 32 | > 128 | 64 | 16 | 8 | H-GKPRPYSPRPASHPRPIRV-OH
> 64 | > 64 | > 64 | 64 | > 128 | > 128 | > 64 | > 64 | > 64 | > 64 | > 128 | 64 | 32 | 32 | H-GKPRPYSPRPSHPRPIRV-OH
> 128 | 8 (≈ 19.2 µg/mL) | 1 (≈ 2.4 µg/mL) | 1 (≈ 2.4 µg/mL) | 4 (≈ 9.61 µg/mL) | 8 (≈ 19.2 µg/mL) | 2 (≈ 4.8 µg/mL) | > 64 | > 64 | 2 (≈ 4.8 µg/mL) | > 128 | 1 (≈ 2.4 µg/mL) | 1 (≈ 2.4 µg/mL) | 1 (≈ 2.4 µg/mL) | CC[C@H](C)[C@H](NC(=O)[C@@H]1CCCN1C(=O)[C@H](CCCN=C(N)N)NC(=O)[C@@H]1CCCN1C(=O)[C@H](Cc1c[nH]cn1)NC(=O)[C@H](CO)NC(=O)[C@@H](NC(=O)[C@@H]1CCCN1C(=O)[C@H](CCCN=C(N)N)NC(=O)[C@@H]1CCCN1C(=O)[C@H](CO)NC(=O)[C@H](Cc1ccc(O)cc1)NC(=O)[C@@H]1CCCN1C(=O)[C@H](CCCN=C(N)N)NC(=O)[C@@H]1CCCN1C(=O)[C@H](CCCCN)NC(=O)CN)[C@@H](C)O[C@H]1O[C@H](CO)[C@@H](O)[C@H](O)[C@H]1NC(C)=O)C(=O)N[C@@H](CCCN=C(N)N)C(=O)N[C@H](C(=O)O)C(C)C (H-GKPRPYSPRPT(X2)SHPRPIRV-OH)
> 128 | > 64 | 4 (≈ 8.43 µg/mL) | 4 (≈ 8.43 µg/mL) | 32 (≈ 67.5 µg/mL) | 32 (≈ 67.5 µg/mL) | 4 (≈ 8.43 µg/mL) | > 64 | > 64 | 8 (≈ 16.9 µg/mL) | > 128 | 4 (≈ 8.43 µg/mL) | 4 (≈ 8.43 µg/mL) | 4 (≈ 8.43 µg/mL) | CC[C@H](C)[C@H](NC(=O)[C@H](Cc1ccc(O)cc1)NC(=O)[C@@H](NC(=O)[C@@H]1CCCN1C(=O)[C@H](CCCNC(=N)N)NC(=O)[C@H](CC(N)=O)NC(=O)[C@H](CC(N)=O)NC(=O)CN)C(C)C)C(=O)N1CCC[C@H]1C(=O)N[C@@H](CCC(N)=O)C(=O)N1CCC[C@H]1C(=O)N[C@@H](CCCNC(=N)N)C(=O)N1CCC[C@H]1C(=O)N1CCC[C@H]1C(=O)N[C@@H](Cc1cnc[nH]1)C(=O)N1CCC[C@H]1C(=O)N[C@@H](CCCNC(=N)N)C(=O)N[C@@H](CC(C)C)C(=O)O [APIDAECIN]
> 64 | > 64 | > 64 | > 64 | > 64 | > 64 | > 64 | > 64 | > 64 | > 64 | > 64 | > 64 | > 64 | > 64 | CC[C@H](C)[C@H](NC(=O)[C@@H]1CCCN1C(=O)[C@H](CCCN=C(N)N)NC(=O)[C@@H]1CCCN1C(=O)[C@H](Cc1c[nH]cn1)NC(=O)[C@@H]1CSSC[C@H](NC(=O)[C@H](Cc2ccc(O)cc2)NC(=O)[C@@H]2CCCN2C(=O)[C@H](CCCN=C(N)N)NC(=O)[C@@H]2CCCN2C(=O)[C@H](CCCCN)NC(=O)CN)C(=O)N2CCC[C@H]2C(=O)N[C@@H](CCCN=C(N)N)C(=O)N2CCC[C@H]2C(=O)N[C@@H]([C@@H](C)O)C(=O)N1)C(=O)N[C@@H](CCCN=C(N)N)C(=O)N[C@H](C(=O)O)C(C)C (HELM PEPTIDE1{G.K.P.R.P.Y.C.P.R.P.T.C.H.P.R.P.I.R.V}$PEPTIDE1,PEPTIDE1,7:R3-12:R3$$$V2.0)
> 128 | > 64 | > 64 | > 128 | > 128 | > 128 | > 128 | > 64 | > 64 | > 128 | > 128 | > 128 | > 128 | > 128 | H-GNNRPVYIPQPRPTPHPRL-OH
> 64 | > 64 | > 64 | > 64 | > 64 | > 64 | > 64 | > 64 | > 64 | > 64 | > 64 | > 64 | > 64 | > 64 | CC[C@H](C)[C@@H]1NC(=O)[C@@H]2CCCN2C(=O)[C@H](CCCNC(=N)N)NC(=O)[C@@H]2CCCN2C(=O)[C@H](Cc2cnc[nH]2)NC(=O)[C@H](CO)NC(=O)[C@H]([C@@H](C)O)NC(=O)[C@@H]2CCCN2C(=O)[C@H](CCCNC(=N)N)NC(=O)[C@@H]2CCCN2C(=O)[C@H](CO)NC(=O)[C@H](Cc2ccc(O)cc2)NC(=O)[C@@H]2CCCN2C(=O)[C@H](CCCNC(=N)N)NC(=O)[C@@H]2CCCN2C(=O)[C@H](CCCCN)NC(=O)CNC(=O)[C@H](C(C)C)NC(=O)[C@H](CCCNC(=N)N)NC(=O)[C@H]([C@@H](C)CC)NC(=O)[C@@H]2CCCN2C(=O)[C@H](CCCNC(=N)N)NC(=O)[C@@H]2CCCN2C(=O)[C@H](Cc2cnc[nH]2)NC(=O)[C@H](CO)NC(=O)[C@H]([C@@H](C)O)NC(=O)[C@@H]2CCCN2C(=O)[C@H](CCCNC(=N)N)NC(=O)[C@@H]2CCCN2C(=O)[C@H](CO)NC(=O)[C@H](Cc2ccc(O)cc2)NC(=O)[C@@H]2CCCN2C(=O)[C@H](CCCNC(=N)N)NC(=O)[C@@H]2CCCN2C(=O)[C@H](CCCCN)NC(=O)CNC(=O)[C@H](C(C)C)NC(=O)[C@H](CCCNC(=N)N)NC1=O (HELM PEPTIDE1{G.K.P.R.P.Y.S.P.R.P.T.S.H.P.R.P.I.R.V.G.K.P.R.P.Y.S.P.R.P.T.S.H.P.R.P.I.R.V}$PEPTIDE1,PEPTIDE1,1:R1-38:R2$$$V2.0)
> 128 | > 64 | 64 (≈ 134 µg/mL) | 32 (≈ 66.9 µg/mL) | > 64 | > 64 | > 64 | > 64 | > 64 | > 64 | > 128 | > 64 | 64 (≈ 134 µg/mL) | > 64 | CC[C@H](C)[C@@H]1NC(=O)[C@H](Cc2ccc(O)cc2)NC(=O)[C@H](C(C)C)NC(=O)[C@@H]2CCCN2C(=O)[C@H](CCCN=C(N)N)NC(=O)[C@H](CC(N)=O)NC(=O)[C@H](CC(N)=O)NC(=O)CNC(=O)[C@H](CC(C)C)NC(=O)[C@H](CCCN=C(N)N)NC(=O)[C@@H]2CCCN2C(=O)[C@H](Cc2c[nH]cn2)NC(=O)[C@@H]2CCCN2C(=O)[C@@H]2CCCN2C(=O)[C@H](CCCN=C(N)N)NC(=O)[C@@H]2CCCN2C(=O)[C@H](CCC(N)=O)NC(=O)[C@@H]2CCCN2C1=O (HELM PEPTIDE1{G.N.N.R.P.V.Y.I.P.Q.P.R.P.P.H.P.R.L}$PEPTIDE1,PEPTIDE1,1:R1-18:R2$$$V2.0)
